Measured values taken from article PMC4839537 (Biochemical pharmacology, 2016).
Numbered stars: 1 amine (or outer) side, 2 acyl side, 3 side chain; on linkers, the order of the positions; unused ones are H or OH. Bridge positions count the residues as written; N and C are the ends. Square brackets hold non-standard residues; d marks the D form. Peptide text beside a SMILES is read from it. * marks the point of attachment. Leu(3R-OH,Nα-propionyl) = CCC(=O)N[C@H](C(=O)*)[C@H](O)C(C)C; X2 = CC(=O)NC(C(=O)OC(C(C)C)C(N[*:1])C(=O)[*:2])C(O)C(C)C; X1 = CC(C)[C@@H](O[*:3])[C@H](N[*:1])C(=O)[*:2]; NMeT = CN[CH](C(=O)O)[CH](C)O; dPhLac = O=C(O)[C@H](O)Cc1ccccc1; PhLac = O=C(O)[CH](O)Cc1ccccc1; NMeA = CN[CH](C)C(=O)O; NMeDha = C=C(NC)C(=O)O

Experiments:
[1] = target: M3 muscarinic receptor (Homo sapiens, UniProt P20309); format: cell-based
Sequence of M3 muscarinic receptor (P20309 whole entry): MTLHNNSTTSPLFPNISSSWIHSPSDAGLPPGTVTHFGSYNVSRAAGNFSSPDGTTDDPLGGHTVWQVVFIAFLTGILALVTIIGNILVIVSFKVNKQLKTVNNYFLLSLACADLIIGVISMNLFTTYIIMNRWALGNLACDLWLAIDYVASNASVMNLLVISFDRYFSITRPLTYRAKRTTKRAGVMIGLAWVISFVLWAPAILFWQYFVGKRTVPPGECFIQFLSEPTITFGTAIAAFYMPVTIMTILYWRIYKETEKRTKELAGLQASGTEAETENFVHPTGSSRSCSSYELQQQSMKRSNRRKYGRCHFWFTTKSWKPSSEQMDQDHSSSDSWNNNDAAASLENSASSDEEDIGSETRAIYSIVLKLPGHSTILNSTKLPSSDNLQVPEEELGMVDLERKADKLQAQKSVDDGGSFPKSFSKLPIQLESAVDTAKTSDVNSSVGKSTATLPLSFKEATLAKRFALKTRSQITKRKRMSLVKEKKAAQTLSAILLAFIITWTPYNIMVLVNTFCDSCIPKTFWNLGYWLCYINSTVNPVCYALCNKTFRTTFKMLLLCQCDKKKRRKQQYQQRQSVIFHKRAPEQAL

[2] = target: P2Y1R (Homo sapiens, UniProt P47900); format: cell-based
Sequence of P2Y1R (P47900 whole entry): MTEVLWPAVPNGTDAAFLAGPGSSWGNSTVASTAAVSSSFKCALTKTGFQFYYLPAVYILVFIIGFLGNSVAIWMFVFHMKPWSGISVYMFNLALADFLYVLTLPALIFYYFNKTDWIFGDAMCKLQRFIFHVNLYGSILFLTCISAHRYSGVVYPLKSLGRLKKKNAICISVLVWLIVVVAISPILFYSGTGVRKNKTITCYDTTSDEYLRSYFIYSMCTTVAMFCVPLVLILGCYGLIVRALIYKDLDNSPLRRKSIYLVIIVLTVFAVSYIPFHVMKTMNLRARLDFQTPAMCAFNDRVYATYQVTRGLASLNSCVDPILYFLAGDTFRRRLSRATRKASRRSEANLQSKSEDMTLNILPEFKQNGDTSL

[3] = target: human A1AR (Gi-coupled) (Homo sapiens, UniProt P30542); format: cell-based
Sequence of human A1AR (Gi-coupled) (P30542 whole entry): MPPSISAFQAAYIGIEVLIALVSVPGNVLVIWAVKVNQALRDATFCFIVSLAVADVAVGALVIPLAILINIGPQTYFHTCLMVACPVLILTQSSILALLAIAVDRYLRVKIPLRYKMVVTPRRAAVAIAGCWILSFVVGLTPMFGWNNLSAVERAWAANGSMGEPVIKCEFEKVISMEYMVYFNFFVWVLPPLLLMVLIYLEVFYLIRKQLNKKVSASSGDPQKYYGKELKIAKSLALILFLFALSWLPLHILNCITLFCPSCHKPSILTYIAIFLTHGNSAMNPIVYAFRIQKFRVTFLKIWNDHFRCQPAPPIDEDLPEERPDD

[4] = target: P2Y12R (Gi-coupled) (Homo sapiens, UniProt Q9H244); format: cell-based
Sequence of P2Y12R (Gi-coupled) (Q9H244 whole entry): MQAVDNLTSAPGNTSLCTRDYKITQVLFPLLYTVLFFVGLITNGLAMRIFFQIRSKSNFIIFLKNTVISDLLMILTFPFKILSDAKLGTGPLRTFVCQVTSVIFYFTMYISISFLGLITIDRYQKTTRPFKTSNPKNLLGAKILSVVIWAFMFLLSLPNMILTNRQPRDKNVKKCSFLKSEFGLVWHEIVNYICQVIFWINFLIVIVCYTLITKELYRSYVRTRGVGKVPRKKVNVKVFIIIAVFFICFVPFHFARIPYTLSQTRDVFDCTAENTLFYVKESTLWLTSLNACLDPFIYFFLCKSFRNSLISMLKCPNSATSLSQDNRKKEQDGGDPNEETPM

[5] = target: P2Y1R (Gq-coupled) (Homo sapiens, UniProt P47900); format: cell-based
Sequence of P2Y1R (Gq-coupled) (P47900 whole entry): as the sequence (P47900 whole entry) above

[6] = target: endogenous A1AR (Mesocricetus auratus, UniProt A0A1U8BVR4); format: cell-based, Syrian hamster
Sequence of endogenous A1AR (A0A1U8BVR4 1-326): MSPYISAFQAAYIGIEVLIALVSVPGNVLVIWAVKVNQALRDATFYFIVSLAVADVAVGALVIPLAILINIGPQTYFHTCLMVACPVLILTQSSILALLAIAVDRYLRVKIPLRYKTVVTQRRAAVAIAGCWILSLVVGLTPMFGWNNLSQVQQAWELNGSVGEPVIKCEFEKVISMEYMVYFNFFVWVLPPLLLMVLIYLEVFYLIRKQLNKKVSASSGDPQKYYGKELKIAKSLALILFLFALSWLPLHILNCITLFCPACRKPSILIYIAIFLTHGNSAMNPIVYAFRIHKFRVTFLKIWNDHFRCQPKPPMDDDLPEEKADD

[7] = target: M2 muscarinic receptor (Gi-coupled) (Homo sapiens, UniProt P08172); format: cell-based
Sequence of M2 muscarinic receptor (Gi-coupled) (P08172 whole entry): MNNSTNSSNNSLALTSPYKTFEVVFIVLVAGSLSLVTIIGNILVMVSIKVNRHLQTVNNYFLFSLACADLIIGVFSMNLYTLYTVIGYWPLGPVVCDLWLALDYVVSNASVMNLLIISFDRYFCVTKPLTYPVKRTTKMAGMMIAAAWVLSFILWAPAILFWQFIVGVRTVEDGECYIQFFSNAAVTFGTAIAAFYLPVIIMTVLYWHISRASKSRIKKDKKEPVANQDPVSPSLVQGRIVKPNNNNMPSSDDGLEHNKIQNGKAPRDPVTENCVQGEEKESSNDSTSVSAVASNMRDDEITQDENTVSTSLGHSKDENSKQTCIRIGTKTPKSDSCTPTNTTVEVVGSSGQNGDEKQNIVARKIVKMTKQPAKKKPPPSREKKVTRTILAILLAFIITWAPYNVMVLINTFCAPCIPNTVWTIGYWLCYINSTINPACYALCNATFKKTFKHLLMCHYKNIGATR

[8] = system: Gαi subunits; conditions: cited from earlier work
[9] = target: Gαq-coupled P2Y1R (Homo sapiens, UniProt P47900); assay: Akt1/2/3 phosphorylation in 1321N1 cells expressing the P2Y1R; format: cell-based; conditions: UBO-QIC 100 nM
Sequence of Gαq-coupled P2Y1R (P47900 whole entry): as the sequence (P47900 whole entry) above
In short: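 1321N1 astrocytoma cells expressing human P2Y1R were seeded at 30,000 cells/100 μl in complete medium. After attachment they were serum-starved overnight, pretreated with test compound (100 nM) for 30 min, then given agonist in Hank's buffered salt solution for 20 min. Lysed cells were assayed for p-Akt1/2/3 (Ser473) by AlphaScreen SureFire. Mean ± SEM of 3 independent experiments in duplicate.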

[10] = target: recombinant human A2BAR (Gαs) (Homo sapiens, UniProt P29275); format: cell-based
Sequence of recombinant human A2BAR (Gαs) (P29275 whole entry): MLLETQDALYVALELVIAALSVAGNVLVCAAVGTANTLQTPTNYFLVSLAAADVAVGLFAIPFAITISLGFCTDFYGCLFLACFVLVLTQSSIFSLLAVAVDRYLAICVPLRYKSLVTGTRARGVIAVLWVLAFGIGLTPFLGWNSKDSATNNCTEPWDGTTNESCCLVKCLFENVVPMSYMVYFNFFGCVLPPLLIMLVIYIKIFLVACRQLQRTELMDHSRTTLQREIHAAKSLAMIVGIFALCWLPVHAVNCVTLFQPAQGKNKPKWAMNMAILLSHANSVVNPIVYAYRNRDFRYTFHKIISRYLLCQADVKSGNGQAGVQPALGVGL

[11] = target: recombinant human A2AAR (Homo sapiens, UniProt P29274); assay: CGS21680-induced cAMP accumulation in CHO cells expressing the A2AAR; format: cell-based; conditions: data not shown
Sequence of recombinant human A2AAR (P29274 whole entry): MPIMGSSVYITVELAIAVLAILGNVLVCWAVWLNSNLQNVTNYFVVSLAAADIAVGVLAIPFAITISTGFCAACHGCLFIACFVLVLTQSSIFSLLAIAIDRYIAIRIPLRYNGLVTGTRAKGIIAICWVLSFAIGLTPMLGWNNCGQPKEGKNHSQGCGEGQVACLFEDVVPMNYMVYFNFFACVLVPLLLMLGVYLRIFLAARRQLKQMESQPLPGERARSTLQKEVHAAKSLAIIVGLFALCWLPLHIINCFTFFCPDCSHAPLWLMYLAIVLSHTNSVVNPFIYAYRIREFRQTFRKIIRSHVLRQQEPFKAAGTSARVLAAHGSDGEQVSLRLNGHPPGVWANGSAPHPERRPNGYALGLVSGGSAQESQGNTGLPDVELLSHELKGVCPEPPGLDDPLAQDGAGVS
In short: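 CHO cells stably expressing human A2AAR were grown in DMEM with 10% FBS, penicillin/streptomycin and glutamine, then plated in 96-well plates overnight. Cells were pretreated with test compound (300 nM) for 30 min or with pertussis toxin (200 ng/ml) overnight. Agonist was then added with rolipram (10 μM). Supernatant was removed, cells were lysed in 0.3% Tween-20, and cAMP was measured by AlphaScreen.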

[12] = target: A1AR (Homo sapiens, UniProt P30542); format: cell-based
Sequence of A1AR (P30542 whole entry): as the sequence (P30542 whole entry) above

[13] = system: Gα16; conditions: 1 μM; cited from earlier work
[14] = system: Gαq-coupled T1R1/T1R3 heterodimeric taste receptor; conditions: MIN6 cells; cited from earlier work
[15] = target: endogenous human P2Y1R (Homo sapiens, UniProt P47900); format: cell-based
Sequence of endogenous human P2Y1R (P47900 whole entry): as the sequence (P47900 whole entry) above

[16] = target: M2 muscarinic receptor (Homo sapiens, UniProt P08172); format: cell-based
Sequence of M2 muscarinic receptor (P08172 whole entry): as the sequence (P08172 whole entry) above

[17] = target: Gi-coupled A1AR (Homo sapiens, UniProt P30542); format: cell-based
Sequence of Gi-coupled A1AR (P30542 whole entry): as the sequence (P30542 whole entry) above

[18] = target: Gi-coupled P2Y12R (Homo sapiens, UniProt Q9H244); format: cell-based
Sequence of Gi-coupled P2Y12R (Q9H244 whole entry): as the sequence (Q9H244 whole entry) above

[19] = target: recombinant human M3 muscarinic receptor (Gαq) (Homo sapiens, UniProt P20309); format: cell-based
Sequence of recombinant human M3 muscarinic receptor (Gαq) (P20309 whole entry): as the sequence (P20309 whole entry) above

[20] = system: platelet aggregation; conditions: cited from earlier work
[21] = system: ERK1/2 activation; assay: ERK1/2 activation mediated through various GPCRs; format: cell-based
In short: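 CHO (A1AR, M2, M3) or 1321N1 (P2Y1R) cells were seeded at 30,000 cells/100 μl and serum-starved overnight after attachment. Pretreatment was test compound or GO6983 (10 μM) for 30 min, or pertussis toxin (200 ng/ml) overnight. Agonists in Hank's buffered salt solution were applied for 5 min. Cells were lysed and p-ERK1/2 (Thr202/Tyr204) was read by AlphaScreen SureFire.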

[22] = cited from earlier work
[23] = system: Gβγ; conditions: 10 μM, 5 min pretreatment; compared with PTX 50 ng/ml for 6 h; cited from earlier work
[24] = system: Gα15; conditions: cited from earlier work
[25] = system: Gαq; conditions: 10 μM, 5 min pretreatment; cited from earlier work
[26] = system: Gαq; conditions: cited from earlier work

Question: For `COc1ccc2c(c1)c(C1=C(c3c[nH]c4ccccc34)C(=O)NC1=O)cn2CCCN(C)C` [GO6983, 3-[1-[3-(dimethylamino)propyl]-5-methoxy-1H-indol-3-yl]-4-(1H-indol-3-yl)-1H-pyrrole-2,5-dione], which “Effect on ERK1/2 phosphorylation” value [1] is on record?
Answer: completely blocked

Question: And the “Effect on ERK1/2 phosphorylation” value [2]?
Answer: completely blocked

Question: Which results are given for `C=C1C(=O)N[C@@H](C)C(=O)N(C)[C@@H](C)C(=O)N[C@@H]([C@H](OC(=O)[C@@H](NC(=O)CC)[C@H](O)C(C)C)C(C)C)C(=O)N(C)[C@@H]([C@@H](C)OC)C(=O)O[C@H](C(C)C)[C@H](NC(C)=O)C(=O)O[C@H](Cc2ccccc2)C(=O)N1C` [UBO-QIC, L-threonine, (3R)-N-acetyl-3-hydroxy-L-leucyl-(αR)-α-hydroxybenzenepropanoyl-2,3-didehydro-N-methylalanyl-L-alanyl-N-methyl-L-alanyl-(3R)-3-[[(2S,3R)-3-hydroxy-4-methyl-1-oxo-2-[(1-oxopropyl)amino]pentyl]oxy]-L-leucyl-N,O-dimethyl-, (7→1)-lactone] (Ac-[X1][dPhLac][NMeDha]A[NMeA][X1](Leu(3R-OH,Nα-propionyl))[NMeT](Me); ester 1-C)?
Answer: Effect on agonist effects (calcium) [3]: completely blocked; Effect on calcium responses [3]: completely blocked; Effect on agonist effects (calcium) [4]: completely blocked; Effect on calcium responses [4]: completely blocked; Effect on agonist effects (calcium) [5]: completely blocked; Effect on calcium responses [5]: completely blocked; Effect on CPA-induced intracellular calcium mobilization [6]: completely blocked; Effect on agonist effects (calcium) [7]: completely blocked; Effect on calcium responses [7]: completely blocked; Effect on phosphorylation of protein kinase B (Akt) [8]: no effect; Effect on 2MeSADP-induced Akt1/2/3 phosphorylation [9]: completely inhibited; Effect of inhibitor on NECA-induced cAMP accumulation [10]: did not show any effect; Effect on CGS21680-induced cAMP accumulation [11]: did not affect; Block of the maximal agonist effect in ERK1/2 phosphorylation [12]: ≤ 30%; Effect on Gα16 [13]: could inhibit Gα16; Effect on ERK1/2 stimulation [14]: only partially reduced; Block of the maximal agonist effect in ERK1/2 phosphorylation [2]: ≤ 30%; Effect on MRS2365-mediated calcium transients [15]: antagonizes; Block of the maximal agonist effect in ERK1/2 phosphorylation [16]: ≤ 30%; Effect on Akt1/2/3 activity [17]: no effect; Effect on Akt1/2/3 activity [18]: no effect; Effect on the maximum effect of 2MeSADP-stimulated Akt activity [18]: modest but significant inhibition; Effect of inhibitor on carbachol-induced Ca2+ transients [19]: completely blocked; Effect on platelet aggregation [20]: inhibit platelet aggregation; Effect on ERK1/2 activation ([21]; UBO-QIC 10 nM, initial experiment): little if any effect; Effect on agonist concentration-response curves, ERK1/2 ([21]; in all cases (P2Y1, A1AR, M2, M3)): somewhat non-parallel right shift; Effect on blood pressure [22]: decrease blood pressure

Question: Which “Inhibition of fMLP-induced Ca2+ mobilization” value [23] does the source give for `C=C1C(=O)NC(C)C(=O)N(C)C(C)C(=O)NC(C(OC(=O)C(NC(C)=O)C(O)C(C)C)C(C)C)C(=O)N(C)C(C(C)OC)C(=O)OC(C)C(NC(C)=O)C(=O)OC(Cc2ccccc2)C(=O)N1C` (stereo not drawn) [YM-254890] (Ac-T[PhLac][NMeDha]A[NMeA][X2][NMeT](Me); ester 1-C; configuration not given here) here?
Answer: to a lesser extent than pertussis toxin

Question: And the “Effect on Gα15-mediated Ca2+ release” value [24]?
Answer: only a small effect

Question: What about the “Inhibition of UTP-mediated Ca2+ release” value [25] of the same compound?
Answer: much larger inhibition

Question: What about the “Effect on release of GDP from Gαq” value [26] of the same compound?
Answer: inhibits the release of GDP from Gαq
